Compound activity deposited in PubChem BioAssay by several laboratories.
NS3 helicase inh: inhibitors of Hepatitis C virus NS3 helicase; AID 1800; inhibition, % at 10.9 µM; NS3 helicase DNA unwinding, Cy5 molecular beacon fluorescence; actives 0.56% (n = 290,000);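 active = inhibition above the mean of all tested compounds plus 3 SD, set per campaign, cut at about 35% in these data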;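 also: 0% = DMSO wells and 100% = thioflavine S control wells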
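System: HCV NS3 helicase fragment; control set: DMSO and thioflavine S; technique: Cy5 fluorescence at 0 and 60 min, beacon hairpin quenching; reagent: beacon DNA duplex substrate plus ATP; replicates: singlicate; schedule: 1 h reaction at 25 °C, ATP-initiated; medium: MOPS buffer pH 6.5 with MgCl2, DTT, Tween20, BSA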
EBNA-1 inh: blocks EBNA-1 binding to DNA; EBNA-1 DNA binding, fluorescence polarization; inhibition, % at 14.8 µM; actives 0.34% (n = 300,000); AID 1950; in the data active = inhibition above about 28%
eIF4H FP inh: inhibitors of RNA binding by human eIF4H | Q15056 | eIF4H fluorescence polarization binding assay | inhibition, % at 35 µM | actives 0.94% (n = 290,000) | AID 2012;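 also: calls also rest on retests at 20 µM and on dose response follow-up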
MLLE-PAM2 inh: blocks PAM2 peptide binding to the PABP1 MLLE domain. P11940. actives 0.36% (n = 360,000). GST-MLLE / FITC-PAM2 fluorescence polarization. inhibition, % at 20 µM; in the data active = inhibition above about 35%, passing the limit was not always enough;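 also: plate controls were DMSO wells with GST-MLLE for no effect and wells lacking GST-MLLE protein for full effect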
ZTA counter: ZTA (EBV) inhibition in EBNA-1 counter-screen | ZTA-DNA binding, fluorescence polarization | inhibition, % at 11 µM | actives 0.15% (n = 320,000); in the data active = inhibition above about 33%
Target sequence (P03206 whole entry, looked up): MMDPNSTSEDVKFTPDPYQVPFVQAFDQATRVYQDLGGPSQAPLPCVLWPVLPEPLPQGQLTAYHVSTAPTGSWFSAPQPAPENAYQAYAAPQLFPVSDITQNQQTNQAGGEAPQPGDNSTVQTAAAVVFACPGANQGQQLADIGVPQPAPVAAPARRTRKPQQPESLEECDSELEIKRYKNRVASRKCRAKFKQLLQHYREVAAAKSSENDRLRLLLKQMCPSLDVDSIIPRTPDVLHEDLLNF
PABP polyA inh: PABP-poly(A) binding inhibition; P11940; PABP-poly(A) RNA binding, fluorescence polarization; inhibition, % at 35 µM; actives 1% (n = 290,000); AID 2014;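 also: calls also rest on retests at 20 µM and on dose response follow-up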
* = called active by the depositor. Shown are actives, neighbours in structure and some others; about 2.1% of the full set was active somewhere. Unless noted, no rule for the calls is given here.

Results for COc1ccccc1OCC(=O)NCCNC(=O)COc1ccccc1OC ?
NS3 helicase inh: 1.5; EBNA-1 inh: 4.7; eIF4H FP inh: -6.9; MLLE-PAM2 inh: 39.9*; ZTA counter: 6.6; PABP polyA inh: -4.1

What do the screens show for `O=S(=O)(c1ccc(Cl)cc1)c1nc(-c2ccco2)oc1N1CCOCC1`?
NS3 helicase inh: 10.0; EBNA-1 inh: 5.3; eIF4H FP inh: 4.2; MLLE-PAM2 inh: 3.3; ZTA counter: -10.8; PABP polyA inh: 14.3

Results for COc1ccc(NC(=O)CN2C(=O)/C(=C3\SC(=S)N(CCC(=O)O)C3=O)c3ccccc32)cc1 ?
NS3 helicase inh: 27.9; EBNA-1 inh: 4.7; eIF4H FP inh: 106.0; MLLE-PAM2 inh: 34.2; ZTA counter: -5.4; PABP polyA inh: 10.6

What do the screens show for `COC(=O)c1ccc(N(CC(=O)NC2CCCC2)C(=O)CNC(=O)c2cccs2)cc1`?
NS3 helicase inh: 6.2; EBNA-1 inh: -9.7; eIF4H FP inh: -13.5; MLLE-PAM2 inh: -1.6; ZTA counter: -1.6; PABP polyA inh: 2.8

Results for CCC1OC2(C)OC(=N)C1(C#N)C(C#N)(C#N)C2c1ccccc1 (stereo not given) ?
NS3 helicase inh: 8.8; EBNA-1 inh: 5.9; eIF4H FP inh: inconclusive; MLLE-PAM2 inh: 23.1; ZTA counter: 7.3; PABP polyA inh: -9.3

How did CC(C)c1nc2sc3c(SCC(=O)NCc4ccco4)ncnc3c2c2c1CCC2 do in these assays?
NS3 helicase inh: 24.4; EBNA-1 inh: -13.9; eIF4H FP inh: 14.0*; MLLE-PAM2 inh: 3.7; ZTA counter: -2.3; PABP polyA inh: 51.9

How did Cc1cc(-n2ccnc2)n2c(nc3ccccc32)c1C#N do in these assays?
NS3 helicase inh: 10.9; EBNA-1 inh: 3.1; eIF4H FP inh: 125.9; MLLE-PAM2 inh: -20.1; ZTA counter: -1.9; PABP polyA inh: 120.5

What do the screens show for `COCCCN(C(=O)CSCC(=O)Nc1ccc(C)cc1)c1c(N)n(Cc2ccccc2)c(=O)[nH]c1=O`?
MLLE-PAM2 inh: -12.1

What do the screens show for `Nc1nc(-c2ccc(Br)cc2)c(S(=O)(=O)c2ccccc2)s1`?
NS3 helicase inh: -12.8; EBNA-1 inh: -23.1; eIF4H FP inh: -7.0; MLLE-PAM2 inh: 10.1; ZTA counter: -26.6; PABP polyA inh: -4.1

Results for Cc1cc([N+](=O)[O-])nn1CCCC(=O)NCc1ccccc1 ?
NS3 helicase inh: -9.1; EBNA-1 inh: -6.0; eIF4H FP inh: -6.8; MLLE-PAM2 inh: 11.2; ZTA counter: 2.0; PABP polyA inh: -5.2

How did CCOC(=O)N1CCN(C(=O)c2ccc3oc(CCCc4ccccc4)nc3c2)CC1 do in these assays?
NS3 helicase inh: 14.6; EBNA-1 inh: -2.4; eIF4H FP inh: -3.5; MLLE-PAM2 inh: -7.1; ZTA counter: 1.6; PABP polyA inh: 0.1

What do the screens show for `CCOC(=O)CSC1=C(C#N)C(=O)NC(c2ccc(OC)c(OC)c2)S1` (stereo not given)?
NS3 helicase inh: -0.6; EBNA-1 inh: -7.2; eIF4H FP inh: -7.1; MLLE-PAM2 inh: 47.6*; ZTA counter: -0.8; PABP polyA inh: -2.1

Results for Cc1ccc(OCC(=O)Nc2nnc(S(=O)(=O)N3CCCCCC3)s2)cc1 ?
NS3 helicase inh: 14.4; EBNA-1 inh: 6.8; eIF4H FP inh: 66.1*; MLLE-PAM2 inh: -12.7; ZTA counter: 1.4; PABP polyA inh: 3.0

How did O=c1nc(Nc2cccc(Cl)c2)oc2cc(Cl)oc(=O)c12 do in these assays?
NS3 helicase inh: 23.7; EBNA-1 inh: -5.6; eIF4H FP inh: 58.0; MLLE-PAM2 inh: -17.4; ZTA counter: 3.0; PABP polyA inh: 25.8*

Results for Cc1cc(C)n(-c2ncc3c(n2)N(CCO)CCOC3=O)n1 ?
NS3 helicase inh: 14.3; EBNA-1 inh: -7.4; eIF4H FP inh: -3.5; MLLE-PAM2 inh: 16.5; ZTA counter: -20.6; PABP polyA inh: -5.1

Results for Cc1cc(C)cc(NC(=S)Nc2ccc(Cl)c(Cl)c2)c1 ?
NS3 helicase inh: 1.1; EBNA-1 inh: -4.3; eIF4H FP inh: -3.4; MLLE-PAM2 inh: 42.6*; ZTA counter: 6.7; PABP polyA inh: 4.7

How did C=CCN(CC=C)C(=S)NC(=O)c1ccc(OC)c(Br)c1 do in these assays?
NS3 helicase inh: -5.1; EBNA-1 inh: -3.9; eIF4H FP inh: 2.6; MLLE-PAM2 inh: 43.6*; ZTA counter: 5.0; PABP polyA inh: -2.2

Results for Cc1cc(C(=O)CSc2nnnn2C)c(C)n1Cc1ccco1 ?
NS3 helicase inh: -2.4; EBNA-1 inh: 8.0; eIF4H FP inh: 45.8; MLLE-PAM2 inh: -15.3; ZTA counter: 12.7; PABP polyA inh: 13.6

Results for Cc1csc(SCC(=O)NC(=O)NC2CCCC2)n1 ?
NS3 helicase inh: 10.5; EBNA-1 inh: 8.1; eIF4H FP inh: -1.1; MLLE-PAM2 inh: 25.9; ZTA counter: 4.4; PABP polyA inh: 1.6

Results for CC=CCn1c(SCc2ccccc2)nc2c1c(=O)[nH]c(=O)n2C ?
MLLE-PAM2 inh: 42.5*

Results for COC(=O)CCC(=O)Nc1c(C)n(C)n(-c2ccccc2)c1=O ?
NS3 helicase inh: -0.2; EBNA-1 inh: -4.8; eIF4H FP inh: 1.1; MLLE-PAM2 inh: -9.2; ZTA counter: 7.0; PABP polyA inh: 3.6

Results for Cc1nc(-c2ccccc2)sc1-c1ccn[nH]1 ?
NS3 helicase inh: -4.6; EBNA-1 inh: -5.3; eIF4H FP inh: inconclusive; MLLE-PAM2 inh: -2.8; ZTA counter: -17.6; PABP polyA inh: 63.8*

What do the screens show for `OCc1nc2nc(Cl)c(Cl)nc2[nH]1`?
NS3 helicase inh: 10.1; EBNA-1 inh: -0.9; eIF4H FP inh: 51.9*; MLLE-PAM2 inh: 9.8; ZTA counter: 16.0; PABP polyA inh: 13.2*

How did O=c1cc(-c2ccc(O)cc2)oc2c(O)c(O)c(O)c(O)c12 do in these assays?
NS3 helicase inh: 22.6; EBNA-1 inh: -8.5; eIF4H FP inh: 90.6*; MLLE-PAM2 inh: -29.2; ZTA counter: -2.1; PABP polyA inh: 82.8*

How did CN(C)c1ccc(N=Cc2nc(-c3ccccc3)oc2O)cc1 do in these assays?
NS3 helicase inh: 1.5; EBNA-1 inh: 3.4; eIF4H FP inh: inconclusive; MLLE-PAM2 inh: 138.6; ZTA counter: 4.2; PABP polyA inh: inconclusive

Results for CN(C)c1ccc2nc3ccc(=[N+](C)C)cc-3sc2c1 ?
NS3 helicase inh: 30.9; EBNA-1 inh: active; eIF4H FP inh: inconclusive; MLLE-PAM2 inh: 14.1; PABP polyA inh: -12.5

What do the screens show for `CCN(CC)S(=O)(=O)c1cccc(C(=O)N/N=C2\CCCC(=O)C2)c1`?
NS3 helicase inh: 3.0; EBNA-1 inh: 8.4; eIF4H FP inh: 55.0; MLLE-PAM2 inh: -5.1; ZTA counter: 14.2; PABP polyA inh: 25.4*

How did CNC(=S)NCCc1ccc(OC)cc1 do in these assays?
NS3 helicase inh: -7.1; EBNA-1 inh: 4.3; eIF4H FP inh: 1.7; MLLE-PAM2 inh: -69.8; ZTA counter: -5.9; PABP polyA inh: 91.5*
